Values joined by “and” are separate entries in the source; they are usually repeats but may differ in a detail not shown here. Identical values can stand only once.
Assays:
[1] = target: Opioid receptors; mu & delta (Homo sapiens) (UniProt P41143+P35372); experiment: Selectivity ratio of Opioid receptor mu 1 to Opioid receptor delta 1; format: protein assay
Mu-type opioid receptor [2] = target: T1, Mu-type opioid receptor (Homo sapiens, UniProt P35372); experiment: Binding affinity towards recombinant human Opioid receptor mu 1 transfected in to CHO cells for the displacement of [3H]DAMGO (mu); format: cell-based
How it was run: (§1)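 Radioligand displacement (Ki) at cloned human opioid receptors expressed in CHO cells. Radioligands: [3H]DAMGO for mu, [3H]Cl-DPDPE for delta, [3H]U69593 for kappa.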

[3] = Selectivity ratio towards Opioid receptor kappa 1 to Opioid receptor delta 1
[4] = target: T2, Kappa-type opioid receptor (Homo sapiens, UniProt P41145); experiment: Binding affinity towards recombinant human Opioid receptor kappa 1 transfected in to CHO cells for the displacement of [3H]U-69593; format: cell-based; how it was run: as §1
[5] = target: T3, Delta-type opioid receptor (Homo sapiens, UniProt P41143); experiment: Binding affinity towards recombinant human Opioid receptor delta 1 transfected in to CHO cells for the displacement of [3H]Cl-DPDPE (delta); format: cell-based; how it was run: as §1
[6] = target: T3, Delta-type opioid receptor; experiment: Binding affinity towards recombinant humanOpioid receptor delta 1 transfected in to CHO cells for the displacement of [3H]Cl-DPDPE (delta); format: cell-based; how it was run: as §1
[7] = target: T2, Kappa-type opioid receptor; experiment: Binding affinity towards recombinant human Opioid receptor kappa 1 transfected in to CHO cells for the displacement of […]; format: cell-based; how it was run: as §1
[8] = target: T2, Kappa-type opioid receptor; experiment: The antagonistic activity of compound was tested in [35S]GTP-gamma-S, Recombinant Human Opioid receptor kappa 1 transfected in to CHO cells for the displacement of [3H]U-69593; format: functional, cell-based
How it was run: (§2)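 [35S]GTPγS binding in CHO cells expressing cloned human opioid receptors. Antagonist affinity (Ke) was derived from the compound's blockade of a standard agonist: DAMGO at mu, Cl-DPDPE at delta, U69593 at kappa.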

[9] = target: T3, Delta-type opioid receptor; experiment: The antagonistic activity tested in [35S]GTP-gamma-S, Recombinant Human Opioid receptor delta 1 transfected in to CHO cells for the displacement of [3H]Cl-DPDPE (delta); format: functional, cell-based; how it was run: as §2
Mu-type opioid receptor [10] = target: T1, Mu-type opioid receptor; experiment: The antagonistic activity tested in [35S]-GTP-gamma S Recombinant Human Opioid receptor mu 1 transfected in to CHO cells for the displacement of [3H]DAMGO (mu); format: functional, cell-based; how it was run: as §2
Mu-type opioid receptor [11] = target: T1, Mu-type opioid receptor; experiment: The partial agonist activity tested in [35S]-GTP-gamma S Recombinant Human Opioid receptor mu 1 transfected in to CHO cells for the displacement of [3H]-DAMGO (mu); format: functional, cell-based
[12] = target: T3, Delta-type opioid receptor; experiment: The antagonistic activity tested in [35S]GTP-gamma-S, Recombinant Human Opioid receptor delta 1 in to CHO cells for the displacement of [3H]Cl-DPDPE (delta); format: functional, cell-based; how it was run: as §2
Mu-type opioid receptor [13] = target: T1, Mu-type opioid receptor; experiment: Selectivity ratio Opioid receptor mu 1 to Opioid receptor delta 1
[14] = target: T3, Delta-type opioid receptor; experiment: Partial agonist activity tested in [35S]GTP-gamma-S, Recombinant Human Opioid receptor delta 1 transfected in to CHO cells for the displacement of [3H]Cl-DPDPE (delta); format: functional, cell-based

T2 sequence (P41145 whole entry): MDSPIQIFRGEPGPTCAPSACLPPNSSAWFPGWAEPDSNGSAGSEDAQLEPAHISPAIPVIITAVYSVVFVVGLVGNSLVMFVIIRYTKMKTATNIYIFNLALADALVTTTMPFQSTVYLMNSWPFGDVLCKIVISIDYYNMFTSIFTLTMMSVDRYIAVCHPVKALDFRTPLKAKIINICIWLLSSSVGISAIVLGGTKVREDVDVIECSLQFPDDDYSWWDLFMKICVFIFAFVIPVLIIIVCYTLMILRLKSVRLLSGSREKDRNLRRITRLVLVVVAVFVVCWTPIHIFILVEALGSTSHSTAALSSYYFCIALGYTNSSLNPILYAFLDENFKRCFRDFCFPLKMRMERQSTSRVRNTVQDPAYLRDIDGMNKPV
T3 sequence (P41143 whole entry): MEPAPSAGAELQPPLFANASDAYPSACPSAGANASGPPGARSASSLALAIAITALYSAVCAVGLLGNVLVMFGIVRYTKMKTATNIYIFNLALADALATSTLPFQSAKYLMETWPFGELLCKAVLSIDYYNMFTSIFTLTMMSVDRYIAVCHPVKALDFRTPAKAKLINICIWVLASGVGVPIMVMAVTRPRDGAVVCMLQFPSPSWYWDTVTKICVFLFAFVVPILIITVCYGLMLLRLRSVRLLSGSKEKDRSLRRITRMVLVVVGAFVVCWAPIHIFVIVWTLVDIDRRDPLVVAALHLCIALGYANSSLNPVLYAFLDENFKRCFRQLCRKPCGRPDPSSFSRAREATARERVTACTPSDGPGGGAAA
T1 sequence (P35372 whole entry): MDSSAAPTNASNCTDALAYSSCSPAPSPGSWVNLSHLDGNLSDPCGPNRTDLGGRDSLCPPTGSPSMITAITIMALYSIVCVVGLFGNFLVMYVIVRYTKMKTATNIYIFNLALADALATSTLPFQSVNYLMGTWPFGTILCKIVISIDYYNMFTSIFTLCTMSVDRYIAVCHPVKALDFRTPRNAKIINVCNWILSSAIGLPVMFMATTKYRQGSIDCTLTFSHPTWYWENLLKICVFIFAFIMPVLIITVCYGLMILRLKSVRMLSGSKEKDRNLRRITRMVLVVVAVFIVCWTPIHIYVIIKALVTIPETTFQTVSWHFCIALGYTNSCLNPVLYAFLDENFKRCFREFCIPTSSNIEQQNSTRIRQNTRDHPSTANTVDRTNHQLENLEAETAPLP
Opioid receptors; mu & delta (Homo sapiens), sequence (P35372 whole entry, looked up): as the sequence (P35372 whole entry) above
Opioid receptors; mu & delta (Homo sapiens), sequence (P41143 whole entry, looked up): as the sequence (P41143 whole entry) above

SMILES | Ratio [1] | Ki (Mu-type opioid receptor [2]) [nM] | Ratio [3] | Ki [4] [nM] | Ki [5] [nM] | Ki [6] [nM] | Ki [7] [nM] | Ke [8] [nM] | Ke [9] [nM] | Ke (Mu-type opioid receptor [10]) [nM] | EC50 (Mu-type opioid receptor [11]) [nM] | Ke [12] [nM] | Ratio (Mu-type opioid receptor [13]) | EC50 [14] [nM]
COc1ccc2c3c1O[C@H]1c4c(c(-c5ccccc5)cn4Cc4ccccc4)C[C@@]4(O)C(C2)N(C)CC[C@]314 | > 31 | > 10000 | > 31 | > 10000 | 322 | – | – | – | – | – | – | – | – | –
Oc1ccc2c3c1O[C@H]1c4c(c(-c5ccccc5)cn4Cc4ccccc4)C[C@@]4(O)C(C2)N(CC2CC2)CC[C@]314 | – | 16.8 | – | – | – | 13.7 | 120 | – | – | – | – | – | – | –
Cc1c(-c2ccccc2)c2c(n1Cc1ccccc1)[C@@H]1Oc3c(O)ccc4c3[C@@]13CCN(CC1CC1)C(C4)[C@]3(O)C2 | 3 and 5 | 52.7 | – | – | 17.3 | – | 183 | 306 | 3.68 | 17.7 | – | – | – | –
Cc1ccc(-c2cn(Cc3ccccc3)c3c2C[C@@]2(O)C4Cc5ccc(O)c6c5[C@@]2(CCN4CC2CC2)[C@H]3O6)cc1 | – | 77.9 | – | – | 23.5 | – | 108 | 61.1 | – | – | 1360 | 2.37 | 3.3 | –
CN1CC[C@]23c4c5ccc(O)c4O[C@H]2c2c(c(-c4ccccc4)cn2Cc2ccccc2)C[C@@]3(O)C1C5 | 0.43 | 49.5 | 1.6 | 187 | 116 | – | – | 1160 | – | 14.1 | – | – | – | 55.2
Oc1ccc2c3c1O[C@H]1c4[nH]c5ccccc5c4C[C@@]4(O)[C@@H](C2)N(CC2CC2)CC[C@]314 | – | – | – | – | – | – | – | 4.95 | 0.11 | 4.26 | – | – | – | –
CCCN1CC[C@]23c4c5ccc(O)c4O[C@H]2c2c(c(-c4ccccc4)cn2Cc2ccccc2)C[C@@]3(O)C1C5 | – | 40.1 | – | – | 21.2 | – | 191 | 210 | 6.4 | 45.3 | – | – | – | –
